This is a sample that favours compounds with a hit; in the whole collection about 4.1% have one here.
T cruzi repl: blocks replication of Trypanosoma cruzi | inhibition, % (no concentration beside the values) | AID 1885 | 300,000 tested, 1.4% active | T. cruzi beta-gal in NIH3T3, luminescence, 90 h;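 active = mean inhibition across valid replicates above about 55%, limit read from the data; inconclusive = mean below that limit but half or more replicates reach it; inactive = mean below it, under half of replicates reach it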;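 note: signal also drops with host cell toxicity which is not excluded here; 0% = plate median of DMSO wells and 100% = zero luminescence signal; higher percent means less beta-gal luminescence so fewer parasites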
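System: mouse NIH/3T3 fibroblasts infected with β-gal-expressing T. cruzi Tulahuen C4 / Input: NIH/3T3 cells, 5,000 per well / Buffer or medium: Low-serum DMEM with 2% FBS / Probe or stimulus: 5000 reporter trypomastigotes per well / Schedule: ≥90 h infection period, 3 h prior cell attachment / Measured by: GalScreen luminescence, 60 min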
FID counter: counter-screen for HCV NS3 helicase inhibitors: DNA intercalator displacement; AID 1845; DNA fluorescent intercalator displacement, fluorescence; inhibition, % at 7.9 µM; 290,000 tested, 0.17% active; in the data active = inhibition above about 37%;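 note: 0% = vehicle and 100% = reference compound; higher means more ethidium bromide displaced from hairpin DNA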
HCV NS3 hel inh: inhibitors of Hepatitis C virus NS3 helicase; inhibition, % at 10.9 µM; NS3 helicase DNA unwinding, Cy5 molecular beacon fluorescence; 290,000 tested, 0.56% active;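 active = inhibition above the mean of all tested compounds plus 3 SD, set per campaign, cut at about 35% in these data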;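 note: 0% = DMSO wells and 100% = thioflavine S control wells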
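Test system: hepatitis C virus NS3 helicase domain fragment enzyme. Also added: annealed dual-labelled DNA beacon duplex, ATP-started. Timing: 60 min unwinding reaction at 25 °C after ATP addition. Technique: Cy5 fluorescence. Measure: % inhibition of unwinding.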
MEKK2mut PB1 HTS: signal of MEK5 binding to mutant human MEKK2 PB1 domain | bead flow cytometry, Alexa488-MEK5 binding to MEKK2 mutant | percent response, % at 10 µM | 290,000 tested, 0.35% active | AID 1530; in the data active = percent response above about 24%, passing the limit was not always enough
MEKK3 PB1 HTS: MEKK3-MEK5 PB1 interaction, increase or decrease | Q99759 | 290,000 tested, 1.4% active | binding response (% of control), % at 10 µM | AID 1529 | bead-based flow cytometry, Alexa488-MEK5 binding to MEKK3; actives lie on both sides; 0 = blocked by unlabeled MEK5, 100 = vehicle;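 active = binding response more than 3 SD above or below the average of its plate-row segment, actives on both sides; inconclusive = wells at one plate position flagged as instrument error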;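 note: Alexa488 bead fluorescence after subtracting the streptavidin-only scavenger bead signal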
MEKK2 WT-MEK5: raises or lowers MEK5 binding to wildtype human MEKK2 PB1 domain; AID 1531; binding response (% of control), % at 10 µM; 290,000 tested, 1.1% active; bead flow cytometry, Alexa488-MEK5 binding to MEKK2 WT; actives lie on both sides; in the data active = binding response below about 67% or above about 130%; inconclusive = no clear call, values can overlap the other calls; inactive = in between
MEKK2wt confirm: raises or lowers MEK5 binding to wildtype human MEKK2, retest; shares compounds with MEKK3 PB1 HTS; bead flow cytometry, Alexa488-MEK5 binding to MEKK2 WT; actives lie on both sides; binding response (% of control), % at 10 µM; 5,900 tested, 2.4% active; AID 1892; in the data active = binding response below about 16% or above about 210%; inactive = in between
MEKK2mut confirm: signal of MEK5 binding to mutant human MEKK2, retest | shares compounds with MEKK3 PB1 HTS | bead flow cytometry, Alexa488-MEK5 binding to MEKK2 mutant | percent response, % at 10 µM | 5,900 tested, 2% active | AID 1893; in the data active = percent response mostly above about 71%, no sharp cut-off; inactive = mostly below about 38%;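 note: higher means compound restores mutant binding toward wildtype level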
MEKK3 confirm: confirmation of inhibitors of MEK5 binding to human MEKK3; 5,900 tested, 1.8% active; binding response (% of control), % at 10 µM; shares compounds with MEKK3 PB1 HTS; bead flow cytometry, Alexa488-MEK5 binding to MEKK3; hits give low values;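 active = binding response below 72% of control, or above a set upper limit, though filed actives all read lower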;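 note: 100% = DMSO only wells and 0% = binding blocked by excess unlabeled MEK5; lower values mean stronger disruption of MEK5 binding to MEKK3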
* marks the source's active call; other numbers are inactive results; ? = inconclusive; nt = no result given; [ ] = remark or other dose.

SMILES	T cruzi repl	FID counter	HCV NS3 hel inh	MEKK2mut PB1 HTS	MEKK3 PB1 HTS	MEKK2 WT-MEK5	MEKK2wt confirm	MEKK2mut confirm	MEKK3 confirm
Cc1cc(N/N=C2/CCCc3ccccc32)nc2ccccc12	51	-1	8	28	108	160*	154	28	109
O=C(N1CCN(c2ccccc2F)CC1)C1(c2cccs2)CCOCC1	-53	-15	14	0	134*	106	97	2	103
OCCC1CN(Cc2ccon2)CCN1CCc1ccccc1 (stereo unspecified)	-9	0	5	-9	93	89	nt	nt	nt
Cc1ccc(S(=O)(=O)Oc2cccc(/C=N/Nc3ccc(C(=O)O)cc3)c2)cc1	4	-20	6	28	132*	128	105	7	104
O=C(Nc1ccccc1)c1cccc(C(F)(F)F)c1	-15	4	-1	1	144*	108	104	1	105
CCOc1ccc(NC(=S)NCCCc2ccccc2)cc1	2	-5	1	4	104	89	nt	nt	nt
O=C(CCS(=O)(=O)c1ccc(Br)cc1)N1CCCCCC1	4	-10	4	-8	97	103	nt	nt	nt
Cc1ccc(C2CC(c3cccs3)=NN2S(=O)(=O)c2ccc(C)cc2)cc1 (stereo unspecified)	10	2	-3	9	102	61*[inhibitor]	94	-1	101
CCCCCc1cc(=O)oc2c(C(CCN3CCCC(C)C3)c3cc(OC)c(OC)c(OC)c3)c(OC)cc(OC)c12 (stereo unspecified)	50	nt	nt	29*	115	163*	203	45	110
Cc1nc(CN2CCCCC2)cc(=O)[nH]1	-11	-7	6	-3	103	100	nt	nt	nt
COc1ccc(S(=O)(=O)N2CCCCC2)cc1C(=O)N1CCCC1	10	-13	-2	0	103	104	nt	nt	nt
CSc1nc2c(c(=O)[nH]1)C(c1ccccc1)C1=C(CC(C)(C)CC1=O)N2 (stereo unspecified)	-3	-4	-4	4	131*	121	104	4	111
O=C(Cn1cnc2ccccc2c1=O)N1CCN(c2ccccc2)CC1	0	-6	-4	6	122*	104	102	1	103
O=[N+]([O-])c1ccccc1CN1CCN(Cc2ccccn2)CC1	-6	6	8	-84	2.0*[inhibitor]	1.0*[inhibitor]	97	-3	96
OCCNCc1cccc(Br)c1	-13	-3	-4	1	100	99	nt	nt	nt
